Measured values as given in paper PMC3755622 (Archives of biochemistry and biophysics, 2013).
pKi: −log10 of the molar value.

Tests used:
Format in all cases: biochemical, Prunus dulcis
[1] = system: sweet almond β-glucosidase; assay: KM as Ki from inhibition of pNPG hydrolysis at […] nm; details: pH 6.3, 0.01 M MES, 0.01 M NaCl, 4.6% v/v DMSO, 25°C; kcat calculated from kcat/KM and KM
[2] = system: sweet almond β-glucosidase; assay: initial velocity, stopped assay, glucose by hexokinase / G6PDH; details: pH 6.3, 0.01 M MES, 0.01 M NaCl, 4.6% v/v DMSO, 25°C, H2O
Procedure, shortened: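 Chromatographically purified almond enzyme (65 kD), diluted from stock in 0.01 M MES/0.01 M NaCl pH 6.3, added to about 2 μg/mL to start the reaction at 25.0 °C. Thioglucoside substrate came from DMSO stock. Aliquots were withdrawn and glucose measured by coupled yeast hexokinase/L. mesenteroides G6PDH (10 mM ATP, 5 mM MgSO4, 1 mM NAD+, pH 7.5), reading NADH at 340 nm. Km came from non-linear Michaelis-Menten fit.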

[3] = target: sweet almond β-glucosidase; assay: inhibition of pNPG hydrolysis, p-nitrophenolate at […] nm; details: pNPG about 0.1 mM, pH 6.3, 25°C; not detectably hydrolysed
[4] = system: sweet almond β-glucosidase; assay: p-nitrophenolate absorbance at […] nm; details: pH 6.3, 0.01 M MES, 0.01 M NaCl, 4.6% v/v DMSO, 25°C

SMILES: Cn1c(S[C@@H]2O[C@H](CO)[C@@H](O)[C@H](O)[C@H]2O)nc2ccccc21 [GlcS(N-Me)Biz, 1'-methylbenzimidazol-2'-yl 1-thio-β-D-glucopyranoside]
- Km [1]: 47000 µM

SMILES: OC[C@H]1O[C@@H](Sc2nc3ccccc3[nH]2)[C@H](O)[C@@H](O)[C@@H]1O [GlcSBiz, 2'-benzimidazolyl 1-thio-β-D-glucopyranoside]
- Km [2]: 2500 µM

SMILES: OC[C@H]1O[C@@H](Sc2nc3ccccc3o2)[C@H](O)[C@@H](O)[C@@H]1O [GlcSBox, 2-benzoxazolyl 1-thio β-D-glucopyranoside]
- Km [1]: 2700 µM

SMILES: OC[C@H]1O[C@@H](SC2=NCCS2)[C@H](O)[C@@H](O)[C@@H]1O [GlcSTaz, 2-thiazolinyl1-thio-β-D-glucopyranoside]
- pKi [3]: 2.06

SMILES: O=[N+]([O-])c1ccc(O[C@@H]2O[C@H](CO)[C@@H](O)[C@H](O)[C@H]2O)cc1 [pNPG, p-nitrophenyl β-D-glucopyranoside]
- Km [4]: 2500 µM
